In ChEMBL document CHEMBL5058577, “EUbOPEN Chemogenomics Library 2 (Multiplex)” (2022):

Test system: HEK-293T
Experiment: Multiplex assay against HEK293T
Type: toxicity, cell-based
Settings: human
Outline: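 Per cents of healthy-nucleus cells form the tubulin, mitochondrial-mass and membrane-permeability phenotype values. Live cells were stained at seeding with Hoechst33342, BioTracker Green Microtubule Cytoskeleton Dye, MitoTracker Red and Annexin V Alexa Fluor 680. After compound addition they were imaged on a CQ1 microscope at 37°C and 5% CO2, and CellPathfinder machine-learning gating split them into Hoechst high-intensity objects or normal cells, normal cells into healthy, pyknosed or fragmented nuclei, and pyknosed cells into mitotic or apoptotic.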

[1] = 12 h, 1 µM, compound concentration 1 uM, replicate 1
[2] = 12 h, 1 µM, compound concentration 1 uM, replicate 2
[3] = 12 h, 10 µM, compound concentration 10 uM, replicate 1
[4] = 12 h, 10 µM, compound concentration 10 uM, replicate 2
[5] = 24 h, 1 µM, compound concentration 1 uM, replicate 1
[6] = 24 h, 1 µM, compound concentration 1 uM, replicate 2
[7] = 24 h, 10 µM, compound concentration 10 uM, replicate 1
[8] = 24 h, 10 µM, compound concentration 10 uM, replicate 2
[9] = 48 h, 1 µM, compound concentration 1 uM, replicate 1
[10] = 48 h, 1 µM, compound concentration 1 uM, replicate 2
[11] = 48 h, 10 µM, compound concentration 10 uM, replicate 1
[12] = 48 h, 10 µM, compound concentration 10 uM, replicate 2

CCCCCCNC(=O)Nc1ccc(S(=O)(=O)Nc2ccc(CCNC[C@H](O)COc3ccc(O)cc3)cc2)cc1 [L-755507]
Population Apoptotic (%) [1]: 35%
Population Fragmented Nuclei (%) [1]: 8%
Population Healthy Nuclei (%) [1]: 84%
Population Hoechst High Intensity Objects (%) [1]: 7%
Population Membrane Permeable-Phenotype (%) [1]: 0%
Population Mitochondria Different-Phenotype (%) [1]: 39%
Population Mitotic Cells (%) [1]: 64%
Population Normal (%) [1]: 92%
Population Pyknosed Nuclei (%) [1]: 7%
Population Tubulin-Different-Phenotype (%) [1]: 28%
Total Cell Count [1]: 494
Population Apoptotic (%) [2]: 31%
Population Fragmented Nuclei (%) [2]: 6%
Population Healthy Nuclei (%) [2]: 83%
Population Mitochondria Different-Phenotype (%) [2]: 64%
Population Mitotic Cells (%) [2]: 68%
Population Pyknosed Nuclei (%) [2]: 10%
Population Tubulin-Different-Phenotype (%) [2]: 32%
Total Cell Count [2]: 403
Population Apoptotic (%) [3]: 58%
Population Fragmented Nuclei (%) [3]: 10%
Population Healthy Nuclei (%) [3]: 74%
Population Hoechst High Intensity Objects (%) [3]: 17%
Population Membrane Permeable-Phenotype (%) [3]: 0%
Population Mitochondria Different-Phenotype (%) [3]: 69%
Population Mitotic Cells (%) [3]: 41%
Population Normal (%) [3]: 82%
Population Pyknosed Nuclei (%) [3]: 14%
Population Tubulin-Different-Phenotype (%) [3]: 68%
Total Cell Count [3]: 384
Population Apoptotic (%) [4]: 71%
Population Fragmented Nuclei (%) [4]: 8%
Population Healthy Nuclei (%) [4]: 79%
Population Hoechst High Intensity Objects (%) [4]: 7%
Population Mitochondria Different-Phenotype (%) [4]: 87%
Population Mitotic Cells (%) [4]: 28%
Population Normal (%) [4]: 92%
Population Pyknosed Nuclei (%) [4]: 11%
Population Tubulin-Different-Phenotype (%) [4]: 61%
Total Cell Count [4]: 341
Population Apoptotic (%) [5]: 19%
Population Fragmented Nuclei (%) [5]: 9%
Population Healthy Nuclei (%) [5]: 80%
Population Hoechst High Intensity Objects (%) [5]: 5%
Population Membrane Permeable-Phenotype (%) [5]: 0%
Population Mitochondria Different-Phenotype (%) [5]: 20%
Population Mitotic Cells (%) [5]: 80%
Population Normal (%) [5]: 94%
Population Pyknosed Nuclei (%) [5]: 9%
Population Tubulin-Different-Phenotype (%) [5]: 20%
Total Cell Count [5]: 634
Population Apoptotic (%) [6]: 30%
Population Fragmented Nuclei (%) [6]: 11%
Population Hoechst High Intensity Objects (%) [6]: 4%
Population Mitochondria Different-Phenotype (%) [6]: 42%
Population Mitotic Cells (%) [6]: 70%
Population Normal (%) [6]: 95%
Population Pyknosed Nuclei (%) [6]: 7%
Population Tubulin-Different-Phenotype (%) [6]: 22%
Total Cell Count [6]: 547
Population Apoptotic (%) [7]: 26%
Population Fragmented Nuclei (%) [7]: 8%
Population Healthy Nuclei (%) [7]: 80%
Population Hoechst High Intensity Objects (%) [7]: 14%
Population Membrane Permeable-Phenotype (%) [7]: 0%
Population Mitochondria Different-Phenotype (%) [7]: 59%
Population Mitotic Cells (%) [7]: 73%
Population Normal (%) [7]: 85%
Population Pyknosed Nuclei (%) [7]: 11%
Population Tubulin-Different-Phenotype (%) [7]: 42%
Total Cell Count [7]: 461
Population Apoptotic (%) [8]: 48%
Population Fragmented Nuclei (%) [8]: 7%
Population Healthy Nuclei (%) [8]: 83%
Population Hoechst High Intensity Objects (%) [8]: 9%
Population Mitochondria Different-Phenotype (%) [8]: 68%
Population Mitotic Cells (%) [8]: 51%
Population Normal (%) [8]: 90%
Population Pyknosed Nuclei (%) [8]: 9%
Population Tubulin-Different-Phenotype (%) [8]: 51%
Total Cell Count [8]: 402
Population Apoptotic (%) [9]: 10%
Population Fragmented Nuclei (%) [9]: 12%
Population Healthy Nuclei (%) [9]: 81%
Population Hoechst High Intensity Objects (%) [9]: 3%
Population Membrane Permeable-Phenotype (%) [9]: 2%
Population Mitochondria Different-Phenotype (%) [9]: 16%
Population Mitotic Cells (%) [9]: 89%
Population Normal (%) [9]: 96%
Population Pyknosed Nuclei (%) [9]: 6%
Population Tubulin-Different-Phenotype (%) [9]: 15%
Total Cell Count [9]: 1052
Population Apoptotic (%) [10]: 15%
Population Fragmented Nuclei (%) [10]: 13%
Population Healthy Nuclei (%) [10]: 80%
Population Hoechst High Intensity Objects (%) [10]: 5%
Population Mitochondria Different-Phenotype (%) [10]: 24%
Population Mitotic Cells (%) [10]: 84%
Population Normal (%) [10]: 94%
Population Tubulin-Different-Phenotype (%) [10]: 20%
Total Cell Count [10]: 775
Population Apoptotic (%) [11]: 46%
Population Fragmented Nuclei (%) [11]: 15%
Population Healthy Nuclei (%) [11]: 75%
Population Hoechst High Intensity Objects (%) [11]: 11%
Population Membrane Permeable-Phenotype (%) [11]: 1%
Population Mitochondria Different-Phenotype (%) [11]: 36%
Population Mitotic Cells (%) [11]: 53%
Population Normal (%) [11]: 88%
Population Pyknosed Nuclei (%) [11]: 9%
Population Tubulin-Different-Phenotype (%) [11]: 32%
Total Cell Count [11]: 598
Population Apoptotic (%) [12]: 65%
Population Fragmented Nuclei (%) [12]: 13%
Population Healthy Nuclei (%) [12]: 80%
Population Hoechst High Intensity Objects (%) [12]: 8%
Population Membrane Permeable-Phenotype (%) [12]: 0%
Population Mitochondria Different-Phenotype (%) [12]: 47%
Population Mitotic Cells (%) [12]: 34%
Population Normal (%) [12]: 91%
Population Pyknosed Nuclei (%) [12]: 5%
Population Tubulin-Different-Phenotype (%) [12]: 39%
Total Cell Count [12]: 596

CN1CCN2c3ccccc3Cc3ccccc3C2C1.Cl (configuration not stated) [MIANSERIN HYDROCHLORIDE]
Population Apoptotic (%) [1]: 23%
Population Fragmented Nuclei (%) [1]: 5%
Population Healthy Nuclei (%) [1]: 79%
Population Hoechst High Intensity Objects (%) [1]: 5%
Population Membrane Permeable-Phenotype (%) [1]: 0%
Population Mitochondria Different-Phenotype (%) [1]: 36%
Population Mitotic Cells (%) [1]: 76%
Population Normal (%) [1]: 94%
Population Pyknosed Nuclei (%) [1]: 14%
Population Tubulin-Different-Phenotype (%) [1]: 21%
Total Cell Count [1]: 338
Population Apoptotic (%) [2]: 46%
Population Fragmented Nuclei (%) [2]: 7%
Population Healthy Nuclei (%) [2]: 77%
Population Hoechst High Intensity Objects (%) [2]: 10%
Population Mitochondria Different-Phenotype (%) [2]: 63%
Population Mitotic Cells (%) [2]: 53%
Population Normal (%) [2]: 89%
Population Tubulin-Different-Phenotype (%) [2]: 17%
Total Cell Count [2]: 376
Population Apoptotic (%) [3]: 34%
Population Fragmented Nuclei (%) [3]: 5%
Population Healthy Nuclei (%) [3]: 81%
Population Hoechst High Intensity Objects (%) [3]: 9%
Population Membrane Permeable-Phenotype (%) [3]: 1%
Population Mitochondria Different-Phenotype (%) [3]: 45%
Population Mitotic Cells (%) [3]: 65%
Population Normal (%) [3]: 90%
Population Pyknosed Nuclei (%) [3]: 13%
Population Tubulin-Different-Phenotype (%) [3]: 40%
Total Cell Count [3]: 410
Population Apoptotic (%) [4]: 42%
Population Healthy Nuclei (%) [4]: 85%
Population Hoechst High Intensity Objects (%) [4]: 4%
Population Membrane Permeable-Phenotype (%) [4]: 0%
Population Mitochondria Different-Phenotype (%) [4]: 53%
Population Mitotic Cells (%) [4]: 57%
Population Normal (%) [4]: 95%
Population Pyknosed Nuclei (%) [4]: 8%
Population Tubulin-Different-Phenotype (%) [4]: 28%
Total Cell Count [4]: 491
Population Apoptotic (%) [5]: 22%
Population Fragmented Nuclei (%) [5]: 9%
Population Healthy Nuclei (%) [5]: 80%
Population Hoechst High Intensity Objects (%) [5]: 1%
Population Membrane Permeable-Phenotype (%) [5]: 0%
Population Mitochondria Different-Phenotype (%) [5]: 21%
Population Mitotic Cells (%) [5]: 77%
Population Normal (%) [5]: 98%
Population Pyknosed Nuclei (%) [5]: 10%
Population Tubulin-Different-Phenotype (%) [5]: 14%
Total Cell Count [5]: 479
Population Apoptotic (%) [6]: 26%
Population Fragmented Nuclei (%) [6]: 10%
Population Hoechst High Intensity Objects (%) [6]: 8%
Population Mitochondria Different-Phenotype (%) [6]: 37%
Population Mitotic Cells (%) [6]: 73%
Population Normal (%) [6]: 91%
Population Pyknosed Nuclei (%) [6]: 9%
Population Tubulin-Different-Phenotype (%) [6]: 16%
Total Cell Count [6]: 486
Population Apoptotic (%) [7]: 24%
Population Fragmented Nuclei (%) [7]: 8%
Population Healthy Nuclei (%) [7]: 77%
Population Hoechst High Intensity Objects (%) [7]: 5%
Population Membrane Permeable-Phenotype (%) [7]: 0%
Population Mitochondria Different-Phenotype (%) [7]: 31%
Population Mitotic Cells (%) [7]: 75%
Population Normal (%) [7]: 94%
Population Pyknosed Nuclei (%) [7]: 14%
Population Tubulin-Different-Phenotype (%) [7]: 34%
Total Cell Count [7]: 486
Population Apoptotic (%) [8]: 32%
Population Fragmented Nuclei (%) [8]: 5%
Population Healthy Nuclei (%) [8]: 84%
Population Hoechst High Intensity Objects (%) [8]: 3%
Population Mitochondria Different-Phenotype (%) [8]: 36%
Population Mitotic Cells (%) [8]: 67%
Population Normal (%) [8]: 96%
Population Pyknosed Nuclei (%) [8]: 10%
Population Tubulin-Different-Phenotype (%) [8]: 21%
Total Cell Count [8]: 612
Population Apoptotic (%) [9]: 13%
Population Fragmented Nuclei (%) [9]: 15%
Population Healthy Nuclei (%) [9]: 77%
Population Hoechst High Intensity Objects (%) [9]: 1%
Population Membrane Permeable-Phenotype (%) [9]: 1%
Population Mitochondria Different-Phenotype (%) [9]: 15%
Population Mitotic Cells (%) [9]: 86%
Population Normal (%) [9]: 98%
Population Pyknosed Nuclei (%) [9]: 6%
Population Tubulin-Different-Phenotype (%) [9]: 9%
Total Cell Count [9]: 812
Population Apoptotic (%) [10]: 37%
Population Fragmented Nuclei (%) [10]: 16%
Population Healthy Nuclei (%) [10]: 78%
Population Hoechst High Intensity Objects (%) [10]: 3%
Population Membrane Permeable-Phenotype (%) [10]: 0%
Population Mitochondria Different-Phenotype (%) [10]: 18%
Population Mitotic Cells (%) [10]: 62%
Population Normal (%) [10]: 96%
Population Pyknosed Nuclei (%) [10]: 4%
Total Cell Count [10]: 761
Population Apoptotic (%) [11]: 24%
Population Fragmented Nuclei (%) [11]: 14%
Population Healthy Nuclei (%) [11]: 76%
Population Hoechst High Intensity Objects (%) [11]: 2%
Population Membrane Permeable-Phenotype (%) [11]: 0%
Population Mitochondria Different-Phenotype (%) [11]: 18%
Population Mitotic Cells (%) [11]: 75%
Population Normal (%) [11]: 97%
Population Pyknosed Nuclei (%) [11]: 8%
Population Tubulin-Different-Phenotype (%) [11]: 17%
Total Cell Count [11]: 702
Population Apoptotic (%) [12]: 35%
Population Healthy Nuclei (%) [12]: 79%
Population Hoechst High Intensity Objects (%) [12]: 1%
Population Membrane Permeable-Phenotype (%) [12]: 1%
Population Mitochondria Different-Phenotype (%) [12]: 14%
Population Mitotic Cells (%) [12]: 64%
Population Normal (%) [12]: 98%
Population Pyknosed Nuclei (%) [12]: 6%
Population Tubulin-Different-Phenotype (%) [12]: 11%
Total Cell Count [12]: 860
